Reference: ChEMBL document CHEMBL3351386, “Multidrug resistance (MDR) reversers: High activity and efficacy in a series of asymmetrical N,N-bis(alkanol)amine aryl esters” (Eur J Med Chem, 2014)

Columns and labels:
Assay type in all cases: cell-based
[1] = Modulatory activity at P-gp in human K562/DOX cells assessed as increase in nuclear concentration of pirarubicin by spectrofluorometric assay; conditions: K562/Adr, read-out: I50
[2] = system: K562; assay: Intrinsic cytotoxicity against doxorubicin-resistant human K562 cells at 3 uM after 72 hrs by MTT assay; conditions: k562, 72 h
Procedure, shortened: (§1)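 K562 parental and P-gp-overexpressing K562/DOX cells, exponential phase (3 × 10⁵ cells/mL), seeded at 3000 cells/well. Test compounds alone at 0.1, 1.0 or 3.0 µM, without doxorubicin. Incubated 37 °C, 5% CO₂, 72 h. MTT added, further 3 h incubation, formazan crystals inspected microscopically.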

[3] = system: K562; assay: Intrinsic cytotoxicity against human K562 cells at 0.1 to 3 uM after 72 hrs by MTT assay; conditions: k562, 72 h; procedure, shortened: as §1
[4] = target: ATP-dependent translocase ABCB1 (Homo sapiens, UniProt P08183); assay: Modulatory activity at P-gp in doxorubicin-resistant human K562 cells assessed as MDR-reversing activity by measuring doxorubicin-induced cell mortality after 72 hrs by MTT assay relative to untreated control; conditions: k562, 72 h
Procedure, shortened: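 K562/DOX (P-gp-overexpressing, doxorubicin-resistant) cells in exponential growth were seeded at 3000 cells/well. Doxorubicin was given alone or with modulator at 0.1, 1.0 or 3.0 µM, and incubated 72 h at 37 °C in 5% CO2. Viability was read by MTT with a further 3 h incubation. Reversal fold is the doxorubicin IC50 without modulator divided by the IC50 with modulator. Values are the mean of ≥3 determinations, each with quadruplicate cultures.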

Sequence of ATP-dependent translocase ABCB1 (P08183 whole entry): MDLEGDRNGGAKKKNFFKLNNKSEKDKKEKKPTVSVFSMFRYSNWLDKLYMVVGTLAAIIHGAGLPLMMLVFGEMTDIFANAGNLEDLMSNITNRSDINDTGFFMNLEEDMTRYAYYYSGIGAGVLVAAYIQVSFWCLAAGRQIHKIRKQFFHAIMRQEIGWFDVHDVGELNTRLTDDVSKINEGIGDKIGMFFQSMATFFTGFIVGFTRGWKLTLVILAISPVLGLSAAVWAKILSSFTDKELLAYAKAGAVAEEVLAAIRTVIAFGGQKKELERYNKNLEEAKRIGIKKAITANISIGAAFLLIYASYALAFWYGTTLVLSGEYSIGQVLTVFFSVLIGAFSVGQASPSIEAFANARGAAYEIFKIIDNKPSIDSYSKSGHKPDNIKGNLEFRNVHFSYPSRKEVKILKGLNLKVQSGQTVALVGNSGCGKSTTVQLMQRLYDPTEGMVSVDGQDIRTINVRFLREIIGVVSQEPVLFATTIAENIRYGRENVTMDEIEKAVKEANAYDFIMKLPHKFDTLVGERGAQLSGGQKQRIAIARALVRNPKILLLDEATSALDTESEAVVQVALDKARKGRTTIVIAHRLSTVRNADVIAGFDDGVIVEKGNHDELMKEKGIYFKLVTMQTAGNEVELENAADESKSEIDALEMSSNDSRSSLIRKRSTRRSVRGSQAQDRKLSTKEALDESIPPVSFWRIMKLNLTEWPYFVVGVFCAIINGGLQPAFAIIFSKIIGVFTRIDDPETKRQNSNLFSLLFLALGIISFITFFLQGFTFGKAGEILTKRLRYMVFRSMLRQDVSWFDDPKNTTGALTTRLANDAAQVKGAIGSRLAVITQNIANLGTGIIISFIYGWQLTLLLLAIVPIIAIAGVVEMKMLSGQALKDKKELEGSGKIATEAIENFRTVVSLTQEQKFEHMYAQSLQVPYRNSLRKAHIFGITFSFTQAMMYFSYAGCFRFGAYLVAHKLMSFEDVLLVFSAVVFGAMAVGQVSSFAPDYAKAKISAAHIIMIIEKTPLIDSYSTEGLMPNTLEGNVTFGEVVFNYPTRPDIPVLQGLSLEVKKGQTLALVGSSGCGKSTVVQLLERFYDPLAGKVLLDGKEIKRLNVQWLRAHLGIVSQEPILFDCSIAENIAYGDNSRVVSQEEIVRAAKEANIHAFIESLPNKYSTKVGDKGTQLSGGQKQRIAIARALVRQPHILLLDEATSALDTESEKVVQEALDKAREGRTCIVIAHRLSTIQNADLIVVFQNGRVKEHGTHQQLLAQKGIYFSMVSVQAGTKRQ

| SMILES | IC50 [1] | further results |
| --- | --- | --- |
| C=C[C@@H]1CN2CC[C@H]1C[C@H]2[C@H](OCC(=O)OCCCCCN(C)CCCCCOC(=O)/C=C/c1cc(OC)c(OC)c(OC)c1)c1ccnc2ccc(OC)cc12 | 3430 nM | – |
| C=C[C@@H]1CN2CC[C@H]1C[C@H]2[C@H](OCC(=O)OCCCN(C)CCCOC(=O)/C=C/c1cc(OC)c(OC)c(OC)c1)c1ccnc2ccc(OC)cc12 | 5060 nM | – |
| C=C[C@@H]1CN2CC[C@H]1C[C@H]2[C@@H](OCC(=O)OCCCN(C)CCCOC(=O)/C=C/c1cc(OC)c(OC)c(OC)c1)c1ccnc2ccc(OC)cc12 | 4790 nM | – |
| COc1ccc2nccc(C(=O)OCCCN(C)CCCOC(=O)/C=C/c3cc(OC)c(OC)c(OC)c3)c2c1 | 880 nM | – |
| COc1cc(/C=C/C(=O)OCCCN(C)CCCOC(=O)C2c3ccccc3-c3ccccc32)cc(OC)c1OC | 500 nM | – |
| COc1cc(C#CC(=O)OCCCN(C)CCCOC(=O)c2cc(OC)c(OC)c(OC)c2)cc(OC)c1OC | 1000 nM | – |
| COc1cc(C#CC(=O)OCCCN(C)CCCOC(=O)c2c3ccccc3cc3ccccc23)cc(OC)c1OC | 700 nM | – |
| C=C[C@@H]1CN2CC[C@H]1C[C@H]2[C@@H](OCC(=O)OCCCCCN(C)CCCCCOC(=O)/C=C/c1cc(OC)c(OC)c(OC)c1)c1ccnc2ccc(OC)cc12 | 2650 nM | – |
| COc1ccc2nccc(C(=O)OCCCCCN(C)CCCCCOC(=O)/C=C/c3cc(OC)c(OC)c(OC)c3)c2c1 | 750 nM | – |
| COc1cc(C#CC(=O)OCCCCCN(C)CCCCCOC(=O)c2cc(OC)c(OC)c(OC)c2)cc(OC)c1OC | 290 nM | – |
| COc1cc(C#CC(=O)OCCCCCN(C)CCCCCOC(=O)c2c3ccccc3cc3ccccc23)cc(OC)c1OC | 340 nM | – |
| COc1cc(/C=C/C(=O)OCCCN(C)CCCCCOC(=O)c2cc(OC)c(OC)c(OC)c2)cc(OC)c1OC | 270 nM | – |
| COc1cc(/C=C/C(=O)OCCCCCN(C)CCCOC(=O)c2cc(OC)c(OC)c(OC)c2)cc(OC)c1OC | 120 nM | – |
| COc1cc(/C=C/C(=O)OCCCCN(C)CCCCOC(=O)c2cc(OC)c(OC)c(OC)c2)cc(OC)c1OC | 1530 nM | – |
| COc1cc(/C=C/C(=O)OCCCN(C)CCCCCOC(=O)c2c3ccccc3cc3ccccc23)cc(OC)c1OC | 40 nM | Activity [2]: <= 20%; Activity [3]: Non-toxic |
| COc1cc(/C=C/C(=O)OCCCCCN(C)CCCOC(=O)c2c3ccccc3cc3ccccc23)cc(OC)c1OC | 40 nM | Activity [2]: <= 20%; mortality [4]: 100%; Activity [3]: Non-toxic |
| COc1cc(/C=C/C(=O)OCCCCN(C)CCCCOC(=O)c2c3ccccc3cc3ccccc23)cc(OC)c1OC | 70 nM | Activity [2]: <= 20%; mortality [4]: 100%; Activity [3]: Non-toxic |
| COc1cc(C#CC(=O)OCCCN(C)CCCCCOC(=O)c2cc(OC)c(OC)c(OC)c2)cc(OC)c1OC | 260 nM | – |
| COc1cc(C#CC(=O)OCCCCCN(C)CCCOC(=O)c2cc(OC)c(OC)c(OC)c2)cc(OC)c1OC | 310 nM | – |
| COc1cc(C#CC(=O)OCCCCN(C)CCCCOC(=O)c2cc(OC)c(OC)c(OC)c2)cc(OC)c1OC | 1030 nM | – |
| COc1cc(C#CC(=O)OCCCN(C)CCCCCOC(=O)c2c3ccccc3cc3ccccc23)cc(OC)c1OC | 110 nM | – |
| COc1cc(C#CC(=O)OCCCCCN(C)CCCOC(=O)c2c3ccccc3cc3ccccc23)cc(OC)c1OC | 100 nM | – |
| COc1cc(C#CC(=O)OCCCCN(C)CCCCOC(=O)c2c3ccccc3cc3ccccc23)cc(OC)c1OC | 100 nM | – |
| COc1cc(/C=C/C(=O)OCCCCCN(C)CCCOC(=O)C2c3ccccc3-c3ccccc32)cc(OC)c1OC | 190 nM | – |
| COc1cc(/C=C/C(=O)OCCCN(C)CCCCCOC(=O)C2c3ccccc3-c3ccccc32)cc(OC)c1OC | 350 nM | – |
| COc1cc(/C=C/C(=O)OCCCCN(C)CCCCOC(=O)C2c3ccccc3-c3ccccc32)cc(OC)c1OC | 110 nM | – |
